# Measurements taken from ChEMBL document CHEMBL5500421 (J Med Chem, 2024).
# The source made the active and inactive calls. The rule behind the calls is not given here.
# Assays:
# [1] = target: T1, Sphingosine-1-phosphate transporter SPNS2 (Mus musculus) (UniProt Q91VM4); test: Inhibition of mouse Spns2 expressed in G418-resistant human HeLa cells assessed as decrease in S1P level at 1 uM incubated for 16 to 18 hrs by LC-MS/MS analysis relative to control; type: cell-based; details: time 16-18 hrs
# T1 sequence (whole entry): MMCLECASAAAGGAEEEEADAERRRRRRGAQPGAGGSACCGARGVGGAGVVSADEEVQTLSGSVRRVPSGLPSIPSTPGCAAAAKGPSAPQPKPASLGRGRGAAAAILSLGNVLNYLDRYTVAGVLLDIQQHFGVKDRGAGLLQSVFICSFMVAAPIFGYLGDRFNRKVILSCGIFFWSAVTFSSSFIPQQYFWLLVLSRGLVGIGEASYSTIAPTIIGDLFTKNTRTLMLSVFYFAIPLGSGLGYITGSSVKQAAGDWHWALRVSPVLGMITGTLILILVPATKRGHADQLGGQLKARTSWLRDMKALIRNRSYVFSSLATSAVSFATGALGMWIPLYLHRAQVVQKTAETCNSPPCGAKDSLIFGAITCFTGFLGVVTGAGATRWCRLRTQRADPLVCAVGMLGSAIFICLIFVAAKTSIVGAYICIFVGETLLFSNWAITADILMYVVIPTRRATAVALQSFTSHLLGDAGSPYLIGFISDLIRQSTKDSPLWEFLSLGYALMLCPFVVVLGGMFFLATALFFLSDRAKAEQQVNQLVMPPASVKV
# Method in brief: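 HeLa cells stably transfected with mouse Spns2 (pcDNA3.1; G418-resistant pools). S1P catabolism blocked with 4-deoxypyridoxine 1 mM, NaF 2 mM and Na3VO4 0.2 mM. Near-confluent cells incubated 16–18 h at 37 °C with 1 μM inhibitor in serum-free medium containing 0.2% fatty-acid-free BSA. Medium S1P measured by LC-MS/MS; reported as % decrease versus no-inhibitor control, in duplicate.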
# [2] = Drug concentration in C57BL/6J mouse plasma at 10 mg/kg, po measured after 8 hrs LC-MS/MS analysis; type: ADME, organism-based
# Method in brief: (§1)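 Three female C57BL/6j mice, 8–10 weeks old, given a single 10 mg/kg oral dose. Vehicle: 36.1% PEG400/9.1% ethanol/4.6% solutol/50% H2O. Blood sampled over time after dosing; plasma compound levels quantified by LC-MS/MS.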
# [3] = tested on: Mus musculus; test: Effect on plasma S1P level in C57BL/6J mouse at 10 to 100 mg/kg, po measured after 4 hrs by LC-MS/MS analysis; type: functional, organism-based; details: dose 10-100 mg/kg
# Method in brief: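 Five female C57BL/6j mice, 8–10 weeks old, dosed by oral gavage at 10, 30 or 100 mg/kg in 36.1% PEG400/9.1% ethanol/4.6% solutol/50% H2O, or vehicle alone. Plasma S1P measured by LC-MS/MS 4 h post dose and expressed relative to vehicle.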
# [4] = Drug uptake in C57BL/6J mouse plasma at 10 mg/kg, po measured after 4 hrs by LC-MS/MS analysis; type: ADME, organism-based; details: in vivo; method in brief: as §1
# [5] = tested on: Mus musculus; test: In vivo inhibition of Spns2 in C57BL/6J mouse assessed as decrease in lymphocytes count administered orally measured after 4 hrs by LC-MS/MS analysis; type: functional, organism-based; details: dose 10-100 mg/kg, route po
# Method in brief: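 Oral gavage at 10, 30 or 100 mg/kg, or vehicle (36.1% PEG400/9.1% ethanol/4.6% solutol/50% H2O), to five female C57BL/6j mice aged 8–10 weeks. Blood drawn 4 h post dose; lymphocytes counted in 20 μL blood on a haematology analyzer and compared with vehicle.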
# [6] = target: T1, Sphingosine-1-phosphate transporter SPNS2 (Mus musculus); test: Inhibition of mouse Spns2 expressed in G418-resistant human HeLa cells assessed as decrease in S1P level incubated for 16 to 18 hrs by LC-MS/MS analysis; type: cell-based; details: dose upper 10.0 µM, time 16-18 hrs
# Method in brief: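 HeLa pools stably expressing mouse Spns2 (G418-selected), with S1P breakdown blocked by 4-deoxypyridoxine 1 mM, NaF 2 mM and Na3VO4 0.2 mM. Cells exposed for 16–18 h at 37 °C to 1 nM–10 μM inhibitor in serum-free 0.2% fatty-acid-free BSA medium. Released S1P quantified by LC-MS/MS; IC50 from dose–response […].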
# [7] = tested on: Mus musculus; test: Effect on plasma S1P level in C57BL/6J mouse at 3 to 30 mg/kg, ip measured after 6 hrs by LC-MS/MS analysis; details: dose 3-30 mg/kg
smiles,measurement,setting,value
CCCCCCCCCCc1ccc(NC(=O)N2CCN[C@H](C)C2)cc1,inhibition,[1],80%
CCCCCCCCCCc1ccc(NC(=O)N2CCNCC2)cc1.Cl,concentration at 8 h,[2],> 500 nM
same,inhibition,[1],91%
same,Activity,[3],inactive
same,Drug uptake,[4],Active
same,inhibition,[5],Dose-Dependent Effect
same,inhibition,[6],Dose-Dependent Effect
same,Activity,[7],inactive
CCCCCCCCCCc1ccc(NC(=O)N2CCN(C)CC2)cc1,inhibition,[1],3%
